Reference: ChEMBL document CHEMBL1147665, “Design, synthesis, and biological evaluation of 4-alkyliden-beta lactams: new products with promising antibiotic activity against resistant bacteria” (J Med Chem, 2006)
≈ marks a conversion by molar mass, not a printed value.

Columns and labels:
Haemophilus influenzae = experiment: Antibacterial activity against Haemophilus influenzae; type: functional
Outline: (§1)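 Broth microdilution MIC per CLSI guidelines in Mueller-Hinton broth: serial 2-fold dilutions, inoculum 5 × 10⁵ CFU/mL in equal volume, 35 °C for 16-20 h. MIC = lowest concentration with no visible turbidity. Recent clinical isolates (43 total, Gram-positive and Gram-negative); values given as MIC ranges, MIC₅₀ and MIC₉₀ per species.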

Staphylococcus aureus [1] = experiment: Antibacterial activity against methicillin-susceptible Staphylococcus aureus; type: functional; outline: as §1
[2] = Viability of human TPC1 cell line at 128 uM after 21 hrs; type: cell-based; details: TPC1 cells, read-out: Activity
Outline: (§2)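 Human TPC1 cells seeded at 40 000/well in supplemented DMEM, grown overnight at 37 °C, 5% CO₂. Fresh medium with compound (0-128 µM, 2-fold steps), six parallel wells per concentration and controls, exposed 3, 6 or 21 h. MTT (5 mg/mL stock diluted 1:15 in medium) for 3 h, acidified 2-propanol solubilization, OD 600 nm; viability relative to control.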

[3] = Viability of human TPC1 cell line at 8 uM after 21 hrs; type: cell-based; details: TPC1 cells, read-out: Activity; outline: as §2
Streptococcus pyogenes = experiment: Antibacterial activity against Streptococcus pyogenes; type: functional; outline: as §1
[4] = Viability of human TPC1 cell line at 128 uM after 3 hrs; type: cell-based; details: TPC1 cells, read-out: Activity; outline: as §2
Staphylococcus aureus [5] = experiment: Antibacterial activity against methicillin-resistant Staphylococcus aureus; type: functional
Outline: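 Clinical isolates (3 MRSA in a 43-strain panel). Broth microdilution per CLSI, serial 2-fold dilutions in Mueller-Hinton broth, inoculum 5 × 10⁵ CFU/mL, 35 °C for 16-20 h. MIC = lowest concentration with no visible turbidity; reported as MIC range, MIC₅₀ and MIC₉₀ across isolates.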

Streptococcus pneumoniae = experiment: Antibacterial activity against Streptococcus pneumoniae; type: functional; outline: as §1
Enterococcus = experiment: Antibacterial activity against Enterococcus spp; type: functional; outline: as §1
[6] = system: Staphylococcus epidermidis; experiment: Antibacterial activity against Staphylococcus epidermidis; type: functional; outline: as §1
[7] = Viability of human TPC1 cell line at 32 uM after 21 hrs; type: cell-based; details: TPC1 cells, read-out: Activity; outline: as §2

| SMILES | MIC50 (Haemophilus influenzae) [µg/mL] | MIC90 (Haemophilus influenzae) [µg/mL] | MIC50 (Staphylococcus aureus [1]) [µg/mL] | MIC90 (Staphylococcus aureus [1]) [µg/mL] | viability at 21 h, 128 µM [2] [%] | viability at 21 h, 8 µM [3] [%] | MIC50 (Streptococcus pyogenes) [µg/mL] | MIC90 (Streptococcus pyogenes) [µg/mL] | viability at 3 h, 128 µM [4] [%] | MIC50 (Staphylococcus aureus [5]) [µg/mL] | MIC90 (Staphylococcus aureus [5]) [µg/mL] | MIC50 (Streptococcus pneumoniae) [µg/mL] | MIC90 (Streptococcus pneumoniae) [µg/mL] | MIC50 (Enterococcus) [µg/mL] | MIC90 (Enterococcus) [µg/mL] | MIC50 [6] [µg/mL] | MIC90 [6] [µg/mL] | viability at 21 h, 32 µM [7] [%] |
| --- | --- | --- | --- | --- | --- | --- | --- | --- | --- | --- | --- | --- | --- | --- | --- | --- | --- | --- |
| O=C(/C=C1\NC(=O)[C@@H]1Cl)OCc1ccccc1 | 1 (≈ 3.97 µM) | 2 (≈ 7.95 µM) | 8 (≈ 31.8 µM) | 16 (≈ 63.6 µM) | 23 | 81 | 32 (≈ 127 µM) | 128 (≈ 509 µM) | 48 | 16 (≈ 63.6 µM) | 32 (≈ 127 µM) | 128 (≈ 509 µM) | 128 (≈ 509 µM) | 16 (≈ 63.6 µM) | 16 (≈ 63.6 µM) | 8 (≈ 31.8 µM) | 32 (≈ 127 µM) |  |
| COc1cc(C(=O)O[C@H](C)[C@H]2C(=O)N/C2=C\C(=O)OCc2ccccc2)cc(OC)c1O | 64 (≈ 145 µM) | 128 (≈ 290 µM) | 16 (≈ 36.2 µM) | 128 (≈ 290 µM) | 64 |  | 128 (≈ 290 µM) | 128 (≈ 290 µM) |  | 32 (≈ 72.5 µM) | 64 (≈ 145 µM) | 128 (≈ 290 µM) | 128 (≈ 290 µM) | 128 (≈ 290 µM) | > 128 | 2 (≈ 4.53 µM) | 64 (≈ 145 µM) | 81 |
| CO/N=C(\C(=O)N[C@@H]1C(=O)N2C(C(=O)O)=C(CSc3nc(=O)c(O)nn3C)CS[C@H]12)c1csc(N)n1 [CEFTRIAXONE] | < 0.06 | 0.12 (≈ 0.216 µM) | 2 (≈ 3.61 µM) | 2 (≈ 3.61 µM) |  |  | < 0.06 | < 0.06 |  | > 128 | > 128 | 0.12 (≈ 0.216 µM) | 2 (≈ 3.61 µM) | > 128 | > 128 | 8 (≈ 14.4 µM) | 32 (≈ 57.7 µM) |  |
| C[C@@H](O)[C@H]1C(=O)N2C(C(=O)O)=C(SCCNC=N)C[C@H]12 [IMIPENEM ANHYDROUS] | < 0.06 | 0.12 (≈ 0.401 µM) | < 0.06 | < 0.06 |  |  | < 0.06 | < 0.06 |  | 64 (≈ 214 µM) | 128 (≈ 428 µM) | 0.12 (≈ 0.401 µM) | 1 (≈ 3.34 µM) | 0.5 (≈ 1.67 µM) | > 128 | < 0.06 | 1 (≈ 3.34 µM) |  |
| C[C@@H](O)[C@H]1C(=O)N2C(C(=O)O)=C(S[C@@H]3CN[C@H](C(=O)N(C)C)C3)[C@H](C)[C@H]12 [MEROPENEM] | < 0.06 | < 0.06 | < 0.06 | < 0.06 |  |  | < 0.06 | < 0.06 |  | 32 (≈ 83.4 µM) | 32 (≈ 83.4 µM) | < 0.06 | 2 (≈ 5.22 µM) | 2 (≈ 5.22 µM) | > 128 | < 0.12 | 64 (≈ 167 µM) |  |
